Measured values as given in ChEMBL document CHEMBL1148550, “4-Phenyl-4-[1H-imidazol-2-yl]-piperidine derivatives, a novel class of selective delta-opioid agonists” (Bioorg Med Chem Lett, 2006).

Tests used:
[1] = target: T1, Delta-type opioid receptor (Homo sapiens, UniProt P41143); assay: Displacement of [3H]DPDPE from cloned human delta opioid receptor
Method in brief: (§1)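 Radioligand competition binding at cloned human receptors: [³H]DAMGO for mu, [³H]DPDPE for delta, [³H]U69593 for kappa. Ki is the concentration giving half-maximal inhibition of tracer binding.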

Mu-type opioid receptor = Mu-type opioid receptor (Homo sapiens, UniProt P35372); assay: Displacement of [3H]DAMGO from cloned human mu opioid receptor; method in brief: as §1
[2] = target: Kappa-type opioid receptor (Homo sapiens, UniProt P41145); assay: Displacement of [3H]U-69593 from cloned human kappa opioid receptor; method in brief: as §1
[3] = target: Opioid receptors; mu & delta (Homo sapiens) (UniProt P41143+P35372); assay: Selectivity for cloned human mu opioid receptor over delta opioid receptor; type: protein assay
[4] = target: Opioid receptors; delta & kappa (Homo sapiens) (UniProt P41145+P41143); assay: Selectivity for cloned human kappa opioid receptor over delta opioid receptor; type: protein assay
[5] = target: T1, Delta-type opioid receptor; assay: Agonist potency assessed by [35S]GTP-gammaS binding assay in C6 Glioma cells expressing cloned human delta opioid receptor; type: functional, cell-based
Method in brief: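 Membranes expressing human δ-opioid receptors; agonism read as percent stimulation of [³⁵S]GTPγS binding against log molar ligand concentration. pEC₅₀ derived from three-parameter logistic curve fits.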

Sequence of Kappa-type opioid receptor (P41145 whole entry): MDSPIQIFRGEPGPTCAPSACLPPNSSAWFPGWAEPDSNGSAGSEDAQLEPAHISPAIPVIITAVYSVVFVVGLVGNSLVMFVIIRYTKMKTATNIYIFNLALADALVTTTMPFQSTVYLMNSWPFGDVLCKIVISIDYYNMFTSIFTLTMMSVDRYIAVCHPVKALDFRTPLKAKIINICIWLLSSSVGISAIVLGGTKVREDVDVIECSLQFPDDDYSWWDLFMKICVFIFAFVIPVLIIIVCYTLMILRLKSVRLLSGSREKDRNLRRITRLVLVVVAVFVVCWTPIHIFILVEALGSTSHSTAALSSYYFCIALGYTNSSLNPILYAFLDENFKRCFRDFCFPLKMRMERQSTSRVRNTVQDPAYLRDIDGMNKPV
Sequence of Mu-type opioid receptor (P35372 whole entry): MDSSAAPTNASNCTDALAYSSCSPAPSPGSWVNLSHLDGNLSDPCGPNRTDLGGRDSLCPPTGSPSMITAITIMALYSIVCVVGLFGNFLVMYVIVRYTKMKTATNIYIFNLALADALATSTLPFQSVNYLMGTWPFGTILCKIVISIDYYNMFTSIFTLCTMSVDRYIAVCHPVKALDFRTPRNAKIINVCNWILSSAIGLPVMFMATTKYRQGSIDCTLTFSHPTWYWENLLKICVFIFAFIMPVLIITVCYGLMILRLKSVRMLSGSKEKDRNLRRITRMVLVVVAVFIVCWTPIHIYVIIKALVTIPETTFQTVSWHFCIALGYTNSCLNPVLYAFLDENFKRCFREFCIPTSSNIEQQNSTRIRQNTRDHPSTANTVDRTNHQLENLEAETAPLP
Sequence of Opioid receptors; mu & delta (Homo sapiens) (P35372 whole entry, looked up): as the sequence (P35372 whole entry) above
Sequence of Opioid receptors; mu & delta (Homo sapiens) (P41143 whole entry, looked up): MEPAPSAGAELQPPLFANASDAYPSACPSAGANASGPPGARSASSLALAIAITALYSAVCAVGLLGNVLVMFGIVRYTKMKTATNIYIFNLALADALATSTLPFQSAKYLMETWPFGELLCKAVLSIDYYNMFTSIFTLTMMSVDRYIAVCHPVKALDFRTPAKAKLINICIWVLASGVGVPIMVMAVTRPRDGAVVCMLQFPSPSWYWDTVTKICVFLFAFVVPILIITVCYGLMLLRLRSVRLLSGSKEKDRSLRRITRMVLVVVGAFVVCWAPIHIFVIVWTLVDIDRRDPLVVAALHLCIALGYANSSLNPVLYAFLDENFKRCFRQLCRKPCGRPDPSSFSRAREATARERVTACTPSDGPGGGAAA
Sequence of Opioid receptors; delta & kappa (Homo sapiens) (P41143 whole entry, looked up): as above
Sequence of Opioid receptors; delta & kappa (Homo sapiens) (P41145 whole entry, looked up): as the sequence (P41145 whole entry) above
T1 sequence (P41143 whole entry): as the sequence (P41143 whole entry, looked up) above

Ki [1] | Ki (Mu-type opioid receptor) | Ki [2] | Ratio Ki [3] | Ratio Ki [4] | EC50 [5] | Compound
203 nM | > 4650 nM | 2160 nM | > 23 | 11 | – | O=C(Nc1ccccc1)N1CCC(c2ccccc2)(c2nccn2Cc2ccc(F)cc2)CC1
44 nM | > 465 nM | – | > 10 | – | – | COc1ccc(NC(=O)N2CCC(c3ccccc3)(c3nccn3Cc3ccccc3)CC2)cc1
79 nM | > 4650 nM | 2530 nM | > 58 | 32 | 98 nM | c1ccc(Cn2ccnc2C2(c3ccccc3)CCN(c3nccs3)CC2)cc1
– | > 4650 nM | 782 nM | – | – | – | COc1ccccc1NC(=O)N1CCC(c2ccccc2)(c2nccn2Cc2ccccc2)CC1
3700 nM | > 4650 nM | 1190 nM | > 1.2 | 0.32 | – | O=C(Nc1ccccc1)N1CCC(c2ccccc2)(c2nccn2C(=O)c2ccccc2)CC1
– | 2520 nM | 318 nM | – | – | – | O=C(Nc1ccccc1F)N1CCC(c2ccccc2)(c2nccn2Cc2ccccc2)CC1
– | > 4650 nM | 242 nM | – | – | – | CCNC(=O)N1CCC(c2ccccc2)(c2nccn2Cc2ccccc2)CC1
97 nM | 1210 nM | 148 nM | 12 | 1.5 | – | O=C(Nc1ccc(F)cc1)N1CCC(c2ccccc2)(c2nccn2Cc2ccccc2)CC1
106 nM | > 4650 nM | > 4650 nM | > 44 | > 44 | – | NS(=O)(=O)N1CCC(c2ccccc2)(c2nccn2Cc2ccccc2)CC1
46 nM | > 4650 nM | 2010 nM | > 101 | 44 | – | CS(=O)(=O)N1CCC(c2ccccc2)(c2nccn2Cc2ccccc2)CC1
18 nM | > 4650 nM | 505 nM | > 258 | 28 | 14 nM | c1ccc(Cn2ccnc2C2(c3ccccc3)CCN(c3ncccn3)CC2)cc1
217 nM | 3250 nM | 2060 nM | 15 | 9 | – | COc1cccc(Cn2ccnc2C2(c3ccccc3)CCN(C(=O)Nc3ccccc3)CC2)c1
– | 497 nM | > 465 nM | – | – | – | CC(c1ccccc1)n1ccnc1C1(c2ccccc2)CCN(C(=O)Nc2ccccc2)CC1 (configuration not stated)
– | > 4650 nM | 397 nM | – | – | – | CN(C(=O)N1CCC(c2ccccc2)(c2nccn2Cc2ccccc2)CC1)c1ccccc1
3.2 nM | 980 nM | – | – | – | 832 nM | O=S(=O)(Nc1ccccc1)N1CCC(c2ccccc2)(c2nccn2Cc2ccccc2)CC1
138 nM | 235 nM | 40 nM | 1.7 | 0.29 | – | Cn1c(N2CCC(c3ccccc3)(c3nccn3Cc3ccccc3)CC2)nc2ccccc21
– | 428 nM | 116 nM | – | – | – | O=C(Nc1ccccc1)N1CCC(c2ccccc2)(c2nccn2Cc2ccccc2F)CC1
– | 1380 nM | 152 nM | – | – | – | COc1cccc(NC(=O)N2CCC(c3ccccc3)(c3nccn3Cc3ccccc3)CC2)c1
> 465 nM | > 465 nM | > 4650 nM | – | – | – | O=C(Nc1ccccc1)N1CCC(c2ccccc2)(c2ncc[nH]2)CC1
81 nM | > 465 nM | 126 nM | > 5.7 | 1.6 | 1480 nM | O=C(Nc1ccccc1)N1CCC(c2ccccc2)(c2nccn2Cc2ccccc2)CC1
– | > 4650 nM | > 4650 nM | – | – | – | O=C(Nc1cccc(F)c1)N1CCC(c2ccccc2)(c2nccn2Cc2ccccc2)CC1
161 nM | > 4650 nM | 858 nM | > 29 | 5.3 | – | CN1CCN(C(=O)N2CCC(c3ccccc3)(c3nccn3Cc3ccccc3)CC2)CC1

Compound | Ki [1] | Ki (Mu-type opioid receptor) | Ki [2] | Ratio Ki [3] | Ratio Ki [4] | EC50 [5]
c1ccc(Cn2ccnc2C2(c3ccccc3)CCN(c3nc4ccccc4s3)CC2)cc1 | 73 nM | > 4650 nM | – | > 63 | – | 26 nM
O=C(Nc1ccccc1)N1CCC(c2ccccc2)(c2nccn2Cc2ccccn2)CC1 | 3070 nM | 1420 nM | 46 nM | 0.46 | 0.015 | –
NC(=O)N1CCC(c2ccccc2)(c2nccn2Cc2ccccc2)CC1 | 99 nM | > 4650 nM | 334 nM | > 51 | 3.4 | –
O=C(Nc1ccccc1)N1CCC(c2ccccc2)(c2nccn2Cc2cccc(F)c2)CC1 | 128 nM | > 4650 nM | 1880 nM | > 36 | 15 | –
